IDE inh – cellular human IDE inhibition; P14735; HEK cells, FAbetaB cleavage, fluorescence polarization; inhibition, % at 5.59 µM; 0.41% of 320,000 active; AID 434962;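 active means percent inhibition above the average of all tested compounds plus 3 SD, set per screening campaign, cut at about 16% in these data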;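 further: IDE supplied by intact live HEK cells; FP after avidin binding of uncleaved biotin substrate so inhibition keeps polarization high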
Target sequence (P14735 whole entry, looked up): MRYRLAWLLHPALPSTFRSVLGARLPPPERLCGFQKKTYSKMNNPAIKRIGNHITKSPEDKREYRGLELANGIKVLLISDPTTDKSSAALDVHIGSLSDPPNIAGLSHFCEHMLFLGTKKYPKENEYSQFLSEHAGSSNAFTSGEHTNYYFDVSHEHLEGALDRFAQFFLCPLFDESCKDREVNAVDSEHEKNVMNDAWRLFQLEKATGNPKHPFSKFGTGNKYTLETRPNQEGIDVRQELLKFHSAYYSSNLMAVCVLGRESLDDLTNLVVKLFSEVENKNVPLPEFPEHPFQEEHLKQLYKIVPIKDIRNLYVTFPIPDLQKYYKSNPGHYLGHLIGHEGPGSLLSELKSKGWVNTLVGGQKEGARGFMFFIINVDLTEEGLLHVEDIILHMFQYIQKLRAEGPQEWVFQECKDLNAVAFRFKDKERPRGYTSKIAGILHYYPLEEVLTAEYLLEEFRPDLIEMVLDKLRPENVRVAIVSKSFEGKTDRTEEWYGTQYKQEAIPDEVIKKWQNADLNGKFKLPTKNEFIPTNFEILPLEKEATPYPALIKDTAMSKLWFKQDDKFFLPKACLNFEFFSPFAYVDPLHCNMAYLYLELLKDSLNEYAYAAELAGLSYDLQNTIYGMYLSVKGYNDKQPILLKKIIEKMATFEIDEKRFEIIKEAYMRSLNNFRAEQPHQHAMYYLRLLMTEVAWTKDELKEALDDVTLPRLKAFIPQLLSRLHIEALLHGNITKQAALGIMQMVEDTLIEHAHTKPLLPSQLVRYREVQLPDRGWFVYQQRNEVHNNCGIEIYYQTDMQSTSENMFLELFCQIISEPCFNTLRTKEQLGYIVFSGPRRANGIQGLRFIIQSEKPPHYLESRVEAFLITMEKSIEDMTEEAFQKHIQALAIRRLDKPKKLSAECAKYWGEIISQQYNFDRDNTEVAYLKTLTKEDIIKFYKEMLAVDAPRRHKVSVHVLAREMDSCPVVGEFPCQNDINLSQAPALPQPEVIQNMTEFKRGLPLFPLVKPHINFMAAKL
proCasp3 act – procaspase-3 (human) activation; P42574; recombinant procaspase-3 D3A, Ac-DEVD-pNA absorbance 405 nm; activation, % at 8.5 µM; 0.11% of 330,000 active; AID 463141;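 active means activation above the mean of all tested compounds plus 3 SD, cut at about 21% in these data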
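material = Procaspase-3 D3A mutant | probe or stimulus = Ac-DEVD-pNA | compound = single dose, 8.5 µM nominal compound, 0.8% DMSO | timing = 1 h preincubation, 2 h reaction | measured by = 405 nm absorbance of p-nitroaniline, reads at 0 and 120 min | benchmarks = DMSO-only low control, 5 µM PC-3 D3A high control | repeats = singlicate, each compound tested once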
UBC13 inh – blocks human UBC13 polyubiquitin chain formation; TR-FRET; AID 485273; P61088; 0.47% of 330,000 active; inhibition, % at 20 µM; in the data active means inhibition above about 45%, passing the limit was not always enough
PHOSPHO1 inh – blocks human PHOSPHO1 phosphatase activity; 1.1% of 290,000 active; Q8TCT1; recombinant PHOSPHO1, absorbance phosphatase assay; inhibition, % at 13.3 µM; in the data active means inhibition above about 60%
procasp7 counter – counter-screen: procaspase-7 (human) activation; recombinant procaspase-7, Ac-DEVD-pNA absorbance 405 nm; D23A/D198A/D206A triple mutant, cannot self-cleave; scale: DMSO 0, 5 µM enzyme 100; activation, % at 8.5 µM; 0.093% of 330,000 active;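 active means percent activation above the screen-wide mean plus 3 SD, cut at about 25% in these data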
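System: Uncleavable procaspase-7 mutant enzyme; Amount: 2 µM procaspase-7 mutant as dispensed; Schedule: 1 h compound preincubation, 2 h substrate cleavage, 25 °C; Measured by: 405 nm absorbance of p-nitroaniline; Evaluation: percent activation from buffer-corrected 0–120 min absorbance change; Control set: low DMSO alone, high DMSO plus 5 µM PC-7.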
IDE cell activ – boosts human insulin-degrading enzyme activity in HEK cells. P14735. FAbeta-B cleavage, fluorescence polarization; 0% vehicle, 100% cell-free pure enzyme wells. activation, % at 5.96 µM. 0.073% of 340,000 active. AID 493087;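 active means activation above the mean of all tested compounds plus 3 SD, set per screening campaign, cut at about 17% in these data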
IDE inh confirm – confirmation of human insulin-degrading enzyme inhibitors in cells | shares compounds with IDE inh | HEK cells, FAbetaB cleavage, fluorescence polarization | inhibition, % at 5.59 µM | 51% of 1,200 active | AID 435028;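 active means mean inhibition across triplicate wells above the cutoff set by the earlier primary insulin-degrading enzyme screen, cut at about 16% in these data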
HEK293 tox – kills HEK cells in IDE inhibitor counter-screen; shares compounds with IDE inh; HEK293 cytotoxicity, ATP luminescence; inhibition, % at 5.59 µM; 28% of 1,200 active; in the data active means inhibition above about 22%
A number is an active result; 0 = inactive; - = not tested or not shown. The list is not random: actives were taken first. Their share in the collection is about 1.9%.

SMILES | IDE inh | proCasp3 act | UBC13 inh | PHOSPHO1 inh | procasp7 counter | IDE cell activ | IDE inh confirm | HEK293 tox
COc1ccccc1N1CCN(S(=O)(=O)CCNC(=O)C23CC4CC(CC(C4)C2)C3)CC1 | 20 | 0 | 0 | 0 | 0 | 0 | 0 | 32
NC(=S)C1COc2ccccc2O1 (stereo unspecified) | 0 | 0 | 0 | 0 | 0 | 0 | - | -
CC(=O)Oc1c(-c2ccco2)oc2ccccc2c1=O | 77 | 0 | 0 | 0 | 0 | 0 | 104 | 0
CCCCc1cc(=O)oc2c(C)c(OCC(=O)N3C[C@H]4C[C@@H](C3)c3cccc(=O)n3C4)ccc12 | 23 | 0 | 0 | 0 | 0 | 0 | 0 | 0
COc1ccc(-n2nc(C(=O)NCC(=O)N3CCN(c4ccccc4)CC3)c3ccccc3c2=O)cc1OC | 0 | 0 | 0 | 0 | 0 | 0 | - | -
CCCCNc1ncnc2[nH]ncc12 | - | - | - | - | - | 0 | - | -
CCOC(=O)[C@H]1[C@H]2COc3cc(OC)ccc3[C@@H]2N2C(=O)CN(C)C(=O)[C@@]12C | 0 | 0 | 0 | - | 0 | 0 | - | -
C=CCN1C(=O)/C(=C/c2ccc(O)cc2)S/C1=N/c1nccs1 | 119 | 0 | 0 | 0 | 0 | 0 | 94 | 0
CCOC(=O)c1c(NC(=O)COC(=O)CNC(=O)c2ccco2)sc(C(C)=O)c1C | 17 | 0 | 0 | 0 | 0 | 0 | 0 | 0
OCc1ccc(O)c2ncccc12 | 0 | 0 | 0 | 0 | 0 | 0 | - | -
CCc1cccc(C)c1NC(=O)c1cc(=O)[nH]c2ccc(S(=O)(=O)N3CCOCC3)cc12 | 0 | 0 | 0 | - | 0 | 0 | - | -
O=C(O)CC12CC3CC(C1)CC(n1ncc(NCC4CCCO4)c(Cl)c1=O)(C3)C2 (stereo unspecified) | 0 | 0 | 0 | 0 | 0 | 0 | - | -
CCCn1c2ccccc2c2nnc(SC(CC)C(=O)Nc3cc(C)on3)nc21 (stereo unspecified) | 0 | 0 | 0 | 0 | 0 | 0 | - | -
CC(C)=CCC[C@](C)(O[C@@H]1O[C@H](CO[C@@H]2O[C@H](CO)[C@@H](O)[C@H](O)[C@H]2O)[C@@H](O)[C@H](O)[C@H]1O)C1CC[C@]2(C)C1C(=O)CC1[C@@]3(C)CC[C@H](O[C@H]4O[C@@H](CO)[C@H](O)[C@@H](O)[C@@H]4O)C(C)(C)C3CC[C@]12C (stereo partly specified) | 0 | 0 | 0 | - | 0 | 0 | - | -
Cn1cc(/C=C/c2cc[n+](C)cc2)c2cc(Cl)ccc21 | 38 | 0 | - | 0 | 0 | 0 | 62 | 81
COc1ccc(CC2=CC(=O)c3ccccc3C2=O)cc1 | 46 | 0 | 0 | 0 | 0 | 0 | 35 | 68
O=C(NC1CC1)c1cccc2c1C(=O)c1ccc(N3CCC(Cc4ccccc4)CC3)cc1S2(=O)=O | 40 | 0 | 0 | - | 0 | 0 | 70 | 45
CCc1ccc(NC(=S)NC(=O)c2c(-c3ccccc3Cl)noc2C)cc1 | 0 | 0 | 0 | 0 | 0 | 0 | - | -
Cc1ccc(NC(=O)CSc2ncn(-c3ccccc3)n2)cc1C | 0 | 0 | 0 | 0 | 0 | 0 | - | -
CCN1C(=O)/C(=C/C=C2/Sc3ccccc3N2CCO)SC1=S | 20 | 0 | 0 | 0 | 0 | 0 | 19 | 0
CCN1C(=O)/C(=C/C=C2/SCCN2C)SC1=S | 27 | 0 | 0 | 0 | 0 | 0 | 69 | 0
CCCN1C(=O)/C(=C/C=C2\N(CC)c3ccccc3C2(C)C)SC1=S | 16 | 0 | 0 | 0 | 0 | 0 | 114 | 0
OCCNCCNCc1ccccc1OCc1ccccc1 | 0 | 0 | 0 | 0 | 0 | 0 | - | -
Cc1ccc(Cl)cc1N1CCN(C(=O)c2ccc3nc[nH]c3c2)CC1 | 19 | 0 | 0 | 0 | 0 | 0 | 0 | 0
Cc1ccc(Nc2cnn(C34CC5CC(CC(CC(=O)O)(C5)C3)C4)c(=O)c2Cl)cc1C | 31.7 | 0 | 0 | 0 | 0 | 0 | 24.8 | 0
SMILES | IDE inh | proCasp3 act | UBC13 inh | PHOSPHO1 inh | procasp7 counter | IDE cell activ | IDE inh confirm | HEK293 tox
Cc1oc2cc3oc(=O)c(CCC(=O)N4C[C@H]5C[C@@H](C4)c4cccc(=O)n4C5)c(C)c3cc2c1C | 18 | 0 | 0 | 0 | 0 | 0 | 0 | 0
CN(C)c1ccc(/C=C(\C#N)C(=O)c2ccccc2)cc1 | 28 | 0 | - | 0 | 0 | 0 | 96 | 0
O=C(c1ccccc1)c1ccc(O)cc1O | 19.0 | 0 | 0 | 0 | 0 | 0 | 39.7 | 0
Cc1ccc(C2=NN=C(NC(=O)CSc3nncn3C)SC2)cc1 | 24 | 0 | 0 | 0 | 0 | 0 | 0 | 0
O=c1cc(CNc2cc(Cl)ccc2Cl)nc2sccn12 | 17 | 0 | 0 | 0 | 0 | 0 | 0 | 0
Cc1sc2ncnc(N3CCC(C(=O)NNC(=O)COc4ccc(Br)cc4)CC3)c2c1C | 22.4 | 0 | 0 | - | 0 | 0 | 0 | 0
CN(C)c1ccc(/C=C(/NC(=O)c2ccccc2Cl)C(=O)NCCN2CCOCC2)cc1 | 18 | 0 | 0 | 0 | 0 | 0 | 0 | 0
CS(=O)(=O)Nc1nc2n(n1)C(c1ccccc1)C=C(c1ccc(Br)cc1)N2 (stereo unspecified) | 63.1 | 0 | 0 | 0 | 0 | 0 | 79.3 | 0
COc1cccc(OCCSc2nc(N)cc(N)n2)c1 | 0 | 0 | 0 | 0 | 0 | 0 | - | -
O=C(O)c1cccc(-n2cccc2/C=C2/SC(=O)N(CC(=O)N3CCCC3)C2=O)c1 | 0 | 0 | 0 | 0 | 0 | 0 | - | -
Cn1cc(/C=C/c2cc[n+](C)cc2)c2cc(F)ccc21 | 31 | 0 | - | 0 | 0 | 0 | 75 | 77
C=CCN1C(=O)/C(=C/C=C2/N(CC)c3ccc(S(=O)(=O)N(C)C)cc3N2CC)SC1=S | 22 | 0 | 0 | 0 | 0 | 0 | 160 | 39
Cc1ccc(N2CC(C(=O)NCc3n[nH]c(=O)c4ccccc34)CC2=O)cc1 (stereo unspecified) | 0 | 0 | 0 | - | 0 | 0 | - | -
Cc1cc(C)n2nc(C)c(Br)c2n1 | 0 | 0 | 0 | 0 | 0 | 0 | - | -
CCCCN1C(=O)/C(=C/C=C2/CC(C)(C)CN2C)SC1=S | 107 | 0 | 0 | 0 | 0 | 0 | 149 | 28
CCOc1cc(CNCCc2ccccc2)ccc1OCC(=O)NC(C)(C)C | 0 | 0 | 0 | 0 | 0 | 0 | - | -
CC1CCN(c2ccc3c(c2)S(=O)(=O)c2cccc(C(=O)O)c2C3=O)CC1 | 32 | 0 | 0 | - | 0 | 0 | 48 | 0
Cc1c(Cl)cccc1NC(=O)Cn1cccc1 | 0 | 0 | 0 | 0 | 0 | 0 | - | -
CCOC(=O)/C(C#N)=C\C=C1C=CN(C)C=C1 | 52 | 0 | 0 | 0 | 0 | 0 | 38 | 0
COCCNc1ncnc2c1[nH]c1ccccc12 | 18 | 0 | 0 | 0 | 0 | 0 | 0 | 0
CCCCCC(=O)Nc1sc(C)c(C)c1C#N | 0 | 0 | 0 | 0 | 0 | 0 | - | -
O=C(NC1CC2CCCC(C1)N2C(=O)Nc1ccccc1F)C1CC1 (stereo unspecified) | 0 | 0 | 0 | 0 | 0 | 0 | - | -
